Calls of active or inactive are those of the source. The calls are words filed in the database; no cut-off is given here.
Legend:
[1] = target: Tumour suppressor p53/oncoprotein Mdm2 (Homo sapiens, UniProt Q00987); assay: Inhibition of GST-tagged MDM2 (amino acids 17 to 111 residues)/p53 (unknown origin) interaction incubated for 15 mins by; assay type: protein assay
SJSA-1 [2] = assay: Antitumor activity against human SJSA-1 cells xenografted in BomTac:NMRI-Foxn1^nu mouse assessed as induction of tumor regression at 25 mg/kg, po dosed daily for 13 days; assay type: functional, organism-based; settings: time 13.0 day
How it was run: (§1)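 NMRI nude mice bearing established subcutaneous SJSA-1 osteosarcoma tumors received oral treatment, with a vehicle control group. There were 8 animals per group. Median tumor volume and median body weight change (% of initial) were tracked.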

SJSA-1 [3] = assay: Antitumor activity against human SJSA-1 cells xenografted in BomTac:NMRI-Foxn1^nu mouse assessed as induction of tumor regression at 100 mg/kg, po administered as single dose and measured up to 13 days; assay type: functional, organism-based; settings: time day <=13; how it was run: as §1
[4] = target: E3 ubiquitin-protein ligase Mdm2 (Mus musculus) (UniProt P23804); assay: In-vivo inhibition of MDM2 in BomTac:NMRI-Foxn1^nu mouse xenografted with human SJSA-1 cells assessed as induction of CDKN1a mRNA expression at 100 mg/kg, po administered as single dose and measured after 6 to 24 hrs by q-RT-PCR analysis; assay type: functional, organism-based; settings: time 6-24 hrs, TDE = time-dependent effect
How it was run: (§2)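 Established subcutaneous SJSA-1 xenografts in NMRI nude mice were dosed once orally at 100 mg/kg, or with vehicle. Tumors were harvested 6 h and 24 h after dosing. TP53 target-gene mRNA was quantified by q-RT-PCR.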

[5] = target: E3 ubiquitin-protein ligase Mdm2 (Mus musculus) (UniProt P23804); assay: In-vivo inhibition of MDM2 in BomTac:NMRI-Foxn1^nu mouse xenografted with human SJSA-1 cells assessed as induction of MDM2 mRNA expression at 100 mg/kg, po administered as single dose and measured after 6 to 24 hrs by q-RT-PCR analysis; assay type: functional, organism-based; settings: time 6-24 hrs, TDE = time-dependent effect; how it was run: as §2
[6] = target: E3 ubiquitin-protein ligase Mdm2 (Mus musculus) (UniProt P23804); assay: In-vivo inhibition of MDM2 in BomTac:NMRI-Foxn1^nu mouse xenografted with human SJSA-1 cells assessed as induction of BBC3 mRNA expression at 100 mg/kg, po administered as single dose and measured after 6 to 24 hrs by q-RT-PCR analysis; assay type: functional, organism-based; settings: time 6-24 hrs, TDE = time-dependent effect; how it was run: as §2
[7] = target: E3 ubiquitin-protein ligase Mdm2 (Mus musculus) (UniProt P23804); assay: In-vivo inhibition of MDM2 in BomTac:NMRI-Foxn1^nu mouse xenografted with human SJSA-1 cells assessed as induction of TP53 protein accumulation at 100 mg/kg, po administered as single dose and measured after 6 to 24 hrs by mesoscale assay; assay type: functional, organism-based; settings: time 6-24 hrs
How it was run: (§3)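 In NMRI nude mice with established subcutaneous SJSA-1 tumors, a single oral 100 mg/kg dose was compared with vehicle. Tumors collected at 6 h and 24 h post-dose were analysed for protein biomarkers by Meso-Scale assay.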

[8] = target: E3 ubiquitin-protein ligase Mdm2 (Mus musculus) (UniProt P23804); assay: In-vivo inhibition of MDM2 in BomTac:NMRI-Foxn1^nu mouse xenografted with human SJSA-1 cells assessed as induction of MDM2 protein accumulation at 100 mg/kg, po administered as single dose and measured after 6 to 24 hrs by mesoscale assay; assay type: functional, organism-based; settings: time 6-24 hrs; how it was run: as §3
[9] = target: E3 ubiquitin-protein ligase Mdm2 (Mus musculus) (UniProt P23804); assay: In-vivo inhibition of MDM2 in BomTac:NMRI-Foxn1^nu mouse xenografted with human SJSA-1 cells assessed as induction of cleaved caspse-3 protein accumulation at 100 mg/kg, po administered as single dose and measured after 6 to 24 hrs by mesoscale assay; assay type: functional, organism-based; settings: time 6-24 hrs; how it was run: as §3
[10] = target: E3 ubiquitin-protein ligase Mdm2 (Mus musculus) (UniProt P23804); assay: In-vivo inhibition of MDM2 in BomTac:NMRI-Foxn1^nu mouse xenografted with human SJSA-1 cells assessed as induction of CDKN1a protein accumulation at 100 mg/kg, po administered as single dose and measured after 6 to 24 hrs by immunohistochemical analysis; assay type: functional, organism-based; settings: time 6-24 hrs
How it was run: (§4)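 SJSA-1 tumor-bearing NMRI nude mice received one oral dose of 100 mg/kg. Tumors were harvested at 6 h and 24 h. Sections were stained by immunohistochemistry for CDKN1a, TP53 and cleaved CASPASE3.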

[11] = target: E3 ubiquitin-protein ligase Mdm2 (Mus musculus) (UniProt P23804); assay: In-vivo inhibition of MDM2 in BomTac:NMRI-Foxn1^nu mouse xenografted with human SJSA-1 cells assessed as induction of TP53 protein accumulation at 100 mg/kg, po administered as single dose and measured after 6 to 24 hrs by immunohistochemical analysis; assay type: functional, organism-based; settings: time 6-24 hrs; how it was run: as §4
[12] = target: E3 ubiquitin-protein ligase Mdm2 (Mus musculus) (UniProt P23804); assay: In-vivo inhibition of MDM2 in BomTac:NMRI-Foxn1^nu mouse xenografted with human SJSA-1 cells assessed as induction of cleaved CASPASE3 protein accumulation at 100 mg/kg, po administered as single dose and measured after 6 to 24 hrs by immunohistochemical analysis; assay type: functional, organism-based; settings: time 6-24 hrs; how it was run: as §4
SJSA-1 [13] = assay: Antiproliferative activity against human SJSA-1 cells expression wild type p53 incubated for 3 days by Alamar Blue dye based assay; assay type: functional, cell-based; settings: SJSA-1, 72 h
SK-OV-3 = assay: Antiproliferative activity against human SK-OV-3 cells expression p53 mutant incubated for 3 days by Alamar Blue dye based assay; assay type: functional, cell-based; settings: SK-OV-3, 72 h
How it was run: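 p53-mutant SK-OV-3 cells were used in a growth/proliferation assay, with compounds tested up to 25 μM.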

[14] = AUC (0 to 24 hrs) in NMRI mouse at 50 mg/kg, po; assay type: ADME, organism-based; set-up: time < 24 hr, route oral, dose 50 mg/kg; settings: in vivo
How it was run: (§5)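 Non-tumor-bearing female NMRI nude mice were given a single dose by one of two routes. The iv arm received 5 mg/kg as a bolus in 25% HP-B-CD. The po arm received 50 mg/kg in 0.5% Natrosol (pH 7-8, NaOH titrated). Both used 10 ml/kg. Plasma levels were measured by LC/MS/MS, n=3 per dose group. Parameters came from non-compartmental analysis, with AUC0-24h by linear trapezoidal interpolation.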

[15] = Cmax in NMRI mouse at 50 mg/kg, po; assay type: ADME, organism-based; set-up: route oral, dose 50 mg/kg; settings: in vivo; how it was run: as §5
[16] = Clearance in NMRI mouse at 5 mg/kg, iv; assay type: ADME, organism-based; settings: in vivo; how it was run: as §5
[17] = Volume of distribution at steady state in NMRI mouse at 5 mg/kg, iv; assay type: ADME, organism-based; settings: in vivo, read-out: Vdss; how it was run: as §5

Tumour suppressor p53/oncoprotein Mdm2, sequence (P04637 whole entry, the tested form may be a part): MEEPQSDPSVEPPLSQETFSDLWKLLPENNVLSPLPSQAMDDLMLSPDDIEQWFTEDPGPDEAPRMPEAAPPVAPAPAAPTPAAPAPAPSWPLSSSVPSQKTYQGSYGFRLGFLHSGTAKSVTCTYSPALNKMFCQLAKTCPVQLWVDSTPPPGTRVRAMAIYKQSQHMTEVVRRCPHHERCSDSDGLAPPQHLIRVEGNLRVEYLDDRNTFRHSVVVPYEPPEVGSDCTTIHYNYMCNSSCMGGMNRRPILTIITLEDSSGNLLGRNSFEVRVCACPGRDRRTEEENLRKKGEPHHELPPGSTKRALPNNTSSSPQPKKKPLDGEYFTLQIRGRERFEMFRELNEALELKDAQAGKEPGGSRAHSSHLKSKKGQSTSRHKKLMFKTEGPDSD
Tumour suppressor p53/oncoprotein Mdm2, sequence (Q00987 whole entry, the tested form may be a part): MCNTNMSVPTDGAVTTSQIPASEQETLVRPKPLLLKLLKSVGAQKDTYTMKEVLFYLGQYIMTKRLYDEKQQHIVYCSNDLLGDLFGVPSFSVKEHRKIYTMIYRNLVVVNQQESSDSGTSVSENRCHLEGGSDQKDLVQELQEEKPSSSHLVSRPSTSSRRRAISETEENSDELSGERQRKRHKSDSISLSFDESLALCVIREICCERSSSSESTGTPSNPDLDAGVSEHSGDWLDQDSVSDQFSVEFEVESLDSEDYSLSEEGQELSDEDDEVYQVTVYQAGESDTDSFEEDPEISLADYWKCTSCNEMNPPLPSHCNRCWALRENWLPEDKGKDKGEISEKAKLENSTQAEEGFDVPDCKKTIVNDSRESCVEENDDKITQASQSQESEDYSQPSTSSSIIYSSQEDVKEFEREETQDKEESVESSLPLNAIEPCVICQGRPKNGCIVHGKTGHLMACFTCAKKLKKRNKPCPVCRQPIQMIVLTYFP
E3 ubiquitin-protein ligase Mdm2 (Mus musculus), sequence (P23804 whole entry): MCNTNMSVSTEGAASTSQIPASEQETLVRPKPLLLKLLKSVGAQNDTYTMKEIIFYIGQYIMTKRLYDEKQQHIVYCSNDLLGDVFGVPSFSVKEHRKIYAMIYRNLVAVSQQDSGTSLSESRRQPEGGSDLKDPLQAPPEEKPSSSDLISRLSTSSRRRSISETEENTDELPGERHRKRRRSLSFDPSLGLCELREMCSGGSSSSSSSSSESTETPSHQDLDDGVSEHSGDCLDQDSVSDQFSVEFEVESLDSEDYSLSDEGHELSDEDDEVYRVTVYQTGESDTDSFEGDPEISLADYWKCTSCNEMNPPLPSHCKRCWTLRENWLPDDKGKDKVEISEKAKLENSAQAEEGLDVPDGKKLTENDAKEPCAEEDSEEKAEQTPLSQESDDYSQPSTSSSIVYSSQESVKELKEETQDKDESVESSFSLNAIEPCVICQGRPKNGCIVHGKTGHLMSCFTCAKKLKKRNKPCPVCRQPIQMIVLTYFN

O=C1Nc2cc(Cl)ccc2[C@]12N[C@@H](Cn1cncn1)[C@@H]([N+](=O)[O-])[C@@H]2c1cccc(Cl)c1 (racemic)
IC50 [1]: 5.5 µM

C[C@H]1[C@@H](NCc2ccc(C(=O)O)cc2)[C@H](c2cccc(Cl)c2F)[C@]2(C(=O)Nc3cc(Cl)ccc32)N1CC1CC1
IC50 [1]: 0.107 µM

O=C(O)c1ccc([C@H]2C[C@H]3[C@@H](N2)[C@H](c2cccc(Cl)c2F)[C@]2(C(=O)Nc4cc(Cl)ccc42)N3CC2CC2)cc1
Activity (SJSA-1 [2]): Active
Activity (SJSA-1 [3]): Active
inhibition [4]: Tde
inhibition [5]: Tde
inhibition [6]: Tde
inhibition [7]: Active
inhibition [8]: Active
inhibition [9]: Active
inhibition [10]: Active
inhibition [11]: Active
inhibition [12]: Active
IC50 (SJSA-1 [13]): 0.471 µM
IC50 (SK-OV-3): > 25 µM
AUC(0-t) at 24 h [14]: 264 µM·h
Cmax [15]: 21.3 µM
clearance [16]: 7.1 mL/min/kg
Vd [17]: 2.1 L/kg

CSC[C@@H]1N[C@@]2(C(=O)Nc3cc(Cl)ccc32)[C@@H](c2cccc(Cl)c2)[C@@H]1[N+](=O)[O-] (racemic)
IC50 [1]: 24.6 µM

C[C@H]1[C@@H](NCC(=O)O)[C@H](c2cccc(Cl)c2F)[C@]2(C(=O)Nc3cc(Cl)ccc32)N1CC1CC1
IC50 [1]: 0.062 µM
IC50 (SJSA-1 [13]): 2.88 µM
IC50 (SK-OV-3): > 25 µM

O=C1Nc2cc(Cl)ccc2[C@]12N[C@@H](Cc1c[nH]cn1)[C@@H]([N+](=O)[O-])[C@@H]2c1cccc(Cl)c1 (racemic)
IC50 [1]: 15.2 µM

CC(C)(C)CN1C[C@@H](N)[C@H](c2cccc(Cl)c2)[C@]12C(=O)Nc1cc(Cl)ccc12
IC50 [1]: 0.819 µM

CC(C)CCN1[C@@H](C)[C@@H](N)[C@H](c2cccc(Cl)c2)[C@]12C(=O)Nc1cc(Cl)ccc12 (racemic)
IC50 [1]: 1.07 µM

O=C1Nc2cc(Cl)ccc2[C@]12N[C@@H](CO)[C@@H]([N+](=O)[O-])[C@@H]2c1cccc(Cl)c1 (racemic)
IC50 [1]: 30.7 µM

C[C@@H]1N[C@@]2(C(=O)Nc3cc(Cl)ccc32)[C@@H](c2cccc(Cl)c2)[C@@H]1[N+](=O)[O-] (racemic)
IC50 [1]: 40 µM

CCOc1cccc(CN2[C@@H](C)[C@@H](N)[C@H](c3cccc(Cl)c3F)[C@]23C(=O)Nc2cc(Cl)ccc23)c1
IC50 [1]: 0.034 µM

NC(=O)CC[C@@H]1N[C@@]2(C(=O)Nc3cc(Cl)ccc32)[C@@H](c2cccc(Cl)c2)[C@@H]1[N+](=O)[O-] (racemic)
IC50 [1]: 13.5 µM

NC(=O)c1cccc(C[C@@H]2N[C@@]3(C(=O)Nc4cc(Cl)ccc43)[C@@H](c3cccc(Cl)c3)[C@@H]2[N+](=O)[O-])c1 (racemic)
IC50 [1]: 18.3 µM

CC(C)CCN1[C@@H](Cn2cncn2)[C@@H](N)[C@H](c2cccc(Cl)c2)[C@]12C(=O)Nc1cc(Cl)ccc12 (racemic)
IC50 [1]: 2.06 µM

CC(=O)N[C@@H]1[C@H](C)N(CC2CC2)[C@@]2(C(=O)Nc3cc(Cl)ccc32)[C@H]1c1cccc(Cl)c1F
IC50 [1]: 0.229 µM

C[C@H]1[C@@H](N)[C@H](c2cccc(Cl)c2F)[C@]2(C(=O)Nc3cc(Cl)ccc32)N1CC1CC1
IC50 [1]: 0.157 µM
IC50 (SJSA-1 [13]): 2.98 µM
IC50 (SK-OV-3): > 25 µM

Source: ChEMBL document CHEMBL4680091, “Discovery of Novel Spiro[3H-indole-3,2'-pyrrolidin]-2(1H)-one Compounds as Chemically Stable and Orally Active Inhibitors of the MDM2-p53 Interaction” (J Med Chem, 2016)
